# Calls of active or inactive are those of the source. The rule behind the calls is not given here.
# How the values were obtained:
# Rattus norvegicus [1] = species on record: Rattus norvegicus; assay: Effect on 2-(aminoethyl)methanethiosulphonate hydrobromide-induced inactivation of rat SERT X5C mutant
# Procedure, shortened: (§1)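 Membranes from HeLa cells expressing rat SERT X5C or K279C (X5C background) were treated with 2 mM MTSEA plus graded ibogaine. Membranes were washed free of MTSEA and ibogaine, then residual binding was measured with 0.1 nM [125I]β-CIT for 1.5 h at room temperature.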
# Rattus norvegicus [2] = species on record: Rattus norvegicus; assay: Inhibition of 2-(aminoethyl)methanethiosulphonate hydrobromide-induced inactivation of rat SERT S277 mutant assessed as drug level causing half maximal protection from inactivation
# Procedure, shortened: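 Membranes from HeLa cells expressing rat SERT S277C were treated with 50 μM MTSEA plus graded cocaine, ibogaine or 5-HT. After washing, residual [125I]β-CIT binding was measured. The drug concentration giving half-maximal protection from or potentiation of inactivation was fitted by nonlinear regression.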
# [3] = test system: Sodium-dependent serotonin transporter (Rattus norvegicus), P31652 [K272C]; assay: Effect on 2-(aminoethyl)methanethiosulphonate hydrobromide-induced inactivation of rat SERT K272C mutant assessed as increase in rate constant for inactivation
# Procedure, shortened: (§2)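 Membranes from HeLa cells expressing rat SERT cysteine mutants were filter-bound and treated for 10 min with a range of MTSEA concentrations plus 10 μM ibogaine, 5-HT or cocaine. After washing, residual 0.1 nM [125I]β-CIT binding was measured. The MTSEA concentration giving half-maximal inactivation was used to calculate the inactivation rate constant.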
# Rattus norvegicus [4] = species on record: Rattus norvegicus; assay: Effect on 2-(aminoethyl)methanethiosulphonate hydrobromide-induced inactivation of rat SERT K279 mutant; procedure, shortened: as §1
# Rattus norvegicus [5] = species on record: Rattus norvegicus; assay: Effect on 2-(aminoethyl)methanethiosulphonate hydrobromide-induced inactivation of rat SERT […] mutant assessed as increase in rate constant for inactivation; procedure, shortened: as §2
# [6] = test system: Sodium-dependent serotonin transporter (Rattus norvegicus), P31652 [S404C]; assay: Effect on 2-(aminoethyl)methanethiosulphonate hydrobromide-induced inactivation of rat SERT S404C mutant assessed as increase in rate constant for inactivation; procedure, shortened: as §2
# [7] = test system: Sodium-dependent serotonin transporter (Rattus norvegicus), P31652 [T284C]; assay: Effect on 2-(aminoethyl)methanethiosulphonate hydrobromide-induced inactivation of rat SERT T284C mutant assessed as increase in rate constant for inactivation; procedure, shortened: as §2
# [8] = test system: Sodium-dependent serotonin transporter (Rattus norvegicus), P31652 [S277C]; assay: Effect on 2-(aminoethyl)methanethiosulphonate hydrobromide-induced inactivation of rat SERT S277C mutant assessed as increase in rate constant for inactivation; procedure, shortened: as §2
# [9] = test system: Sodium-dependent serotonin transporter (Rattus norvegicus), P31652 [V281C]; assay: Effect on 2-(aminoethyl)methanethiosulphonate hydrobromide-induced inactivation of rat SERT V281C mutant assessed as increase in rate constant for inactivation; procedure, shortened: as §2
# [10] = test system: Sodium-dependent serotonin transporter (Rattus norvegicus), P31652 [Y107C]; assay: Effect on 2-(aminoethyl)methanethiosulphonate hydrobromide-induced inactivation of rat SERT Y107C mutant assessed as increase in rate constant for inactivation; procedure, shortened: as §2
# [11] = test system: Sodium-dependent serotonin transporter (Rattus norvegicus), P31652 [T276C]; assay: Effect on 2-(aminoethyl)methanethiosulphonate hydrobromide-induced inactivation of rat SERT T276C mutant assessed as increase in rate constant for inactivation; procedure, shortened: as §2
# [12] = test system: Sodium-dependent serotonin transporter (Rattus norvegicus), P31652 [G273C]; assay: Effect on 2-(aminoethyl)methanethiosulphonate hydrobromide-induced inactivation of rat SERT G273C mutant assessed as increase in rate constant for inactivation; procedure, shortened: as §2
# [13] = molecular target: T1, Sodium-dependent serotonin transporter (Rattus norvegicus, UniProt P31652); assay: Displacement of [125I]beta-CIT from rat SERT expressed in HeLa cells; format: cell-based
# [14] = molecular target: T1, Sodium-dependent serotonin transporter; assay: Inhibition of [3H]5HT uptake at rat SERT expressed in HeLa cells; format: cell-based
# [15] = molecular target: T2, Sodium-dependent serotonin transporter (Homo sapiens, UniProt P31645); assay: Displacement of [125I]beta-CIT from human SERT in human platelet membrane in presence of 5 uM ibogaine; format: cell membranes
# [16] = molecular target: T2, Sodium-dependent serotonin transporter
# [17] = compound: CC[C@H]1C[C@H]2C[C@H]3c4[nH]c5ccc(OC)cc5c4CCN(C2)[C@@H]13; assay: (§3) Inhibition of [3H]5HT transport at rat SERT expressed in pig LLC-PK1 cells at 5 uM; format: cell-based
# Procedure, shortened: (§4)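 LLC-PK1 cells stably expressing rat SERT were grown as monolayers. Uptake of [3H]5-HT at varied concentrations was measured for 5 min with or without 5 μM ibogaine. Nonspecific uptake was defined with 100 μM cocaine. Km and Vmax were fitted, with an Eadie-Hofstee plot also shown.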
# [18] = compound: COC(=O)[C@H]1[C@@H](OC(=O)c2ccccc2)C[C@@H]2CC[C@H]1N2C; assay: as §3; format: cell-based; procedure, shortened: as §4
# T2 sequence (P31645 whole entry): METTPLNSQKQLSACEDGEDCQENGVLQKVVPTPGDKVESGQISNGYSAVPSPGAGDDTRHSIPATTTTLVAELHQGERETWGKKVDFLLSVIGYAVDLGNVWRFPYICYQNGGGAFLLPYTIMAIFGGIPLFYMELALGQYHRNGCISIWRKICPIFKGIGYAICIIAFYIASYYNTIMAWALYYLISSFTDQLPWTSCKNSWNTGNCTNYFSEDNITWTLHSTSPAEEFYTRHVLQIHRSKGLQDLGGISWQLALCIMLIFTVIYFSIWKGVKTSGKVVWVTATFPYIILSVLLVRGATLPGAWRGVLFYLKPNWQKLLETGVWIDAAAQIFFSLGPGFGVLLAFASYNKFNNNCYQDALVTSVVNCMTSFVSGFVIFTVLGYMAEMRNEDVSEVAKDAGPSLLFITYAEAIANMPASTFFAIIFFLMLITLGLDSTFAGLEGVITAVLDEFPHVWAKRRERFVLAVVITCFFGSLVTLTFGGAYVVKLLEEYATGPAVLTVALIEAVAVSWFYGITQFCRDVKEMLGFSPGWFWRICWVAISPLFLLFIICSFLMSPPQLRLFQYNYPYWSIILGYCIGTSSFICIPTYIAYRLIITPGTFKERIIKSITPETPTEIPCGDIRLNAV
Molecule,Activity (Rattus norvegicus [2]) [µM],Activity [3],Activity (Rattus norvegicus [5]),Activity [6],Activity [7],Activity [8],Activity [9],Activity [10],Activity [11],Activity [12],also measured
CC[C@H]1C[C@H]2C[C@H]3c4[nH]c5ccc(OC)cc5c4CCN(C2)[C@@H]13,0.98,Active,Active,Active,Active,Active,Active,Active,Active,Active,Activity (Rattus norvegicus [1]): inactive; Activity (Rattus norvegicus [4]): inactive
COC(=O)[C@H]1[C@@H](OC(=O)c2ccccc2)C[C@@H]2CC[C@H]1N2C,0.58,–,–,–,–,–,–,–,–,–,–
NCCc1c[nH]c2ccc(O)cc12,0.68,Active,Active,Active,inactive,Active,Active,Active,Active,Active,–
CC[C@H]1C[C@@H]2C[C@H]3c4[nH]c5ccc(OC)cc5c4CCN(C2)[C@@H]13 [IBOGAINE],–,–,–,–,–,–,–,–,–,–,IC50 [13]: 2500 nM; IC50 [14]: 6300 nM
COC(=O)[C@H]1[C@@H](c2ccc(I)cc2)C[C@@H]2CC[C@H]1N2C,–,–,–,–,–,–,–,–,–,–,Kd [15]: 2.82 nM; Kd [16]: 0.88 nM
"Sodium-dependent serotonin transporter (Rattus norvegicus), P31652 (protein) METTPLNSQKVLSECKDREDCQENGVLQKGVPTTADRAEPSQISNGYSAVPSTSAGDEASHSIPAATTTLVAEIRQGERETWGKKMDFLLSVIGYAVDLGNIWRFPYICYQNGGGAFLLPYTIMAIFGGIPLFYMELALGQYHRNGCISIWRKICPIFKGIGYAICIIAFYIASYYNTIIAWALYYLISSLTDRLPWTSCTNSWNTGNCTNYFAQDNITWTLHSTSPAEEFYLRHVLQIHQSKGLQDLGTISWQLTLCIVLIFTVIYFSIWKGVKTSGKVVWVTATFPYIVLSVLLVRGATLPGAWRGVVFYLKPNWQKLLETGVWVDAAAQIFFSLGPGFGVLLAFASYNKFNNNCYQDALVTSVVNCMTSFVSGFVIFTVLGYMAEMRNEDVSEVAKDAGPSLLFITYAEAIANMPASTFFAIIFFLMLITLGLDSTFAGLEGVITAVLDEFPHIWAKRREWFVLIVVITCVLGSLLTLTSGGAYVVTLLEEYATGPAVLTVALIEAVAVSWFYGITQFCSDVKEMLGFSPGWFWRICWVAISPLFLLFIICSFLMSPPQLRLFQYNYPHWSIVLGYCIGMSSVICIPTYIIYRLISTPGTLKERIIKSITPETPTEIPCGDIRMNAV",–,–,–,–,–,–,–,–,–,–,Km [17]: 0.17 µM; Vmax [17]: 14 pmol/min/mg; Km [18]: 0.2 µM; Vmax [18]: 35.7 pmol/min/mg

# Reference: ChEMBL document CHEMBL1156501, “Ibogaine, a noncompetitive inhibitor of serotonin transport, acts by stabilizing the cytoplasm-facing state of the transporter” (J Biol Chem, 2007)
